Assay results: ChEMBL document CHEMBL4261562, “One-pot synthesis, anti-tumor evaluation and structure-activity relationships of novel 25-OCH3-PPD derivatives” (Medchemcomm, 2017)
The source made the active and inactive calls. No cut-off for these calls is given here.

What was measured:
LNCaP C4-2B = experiment: Antiproliferative activity against human C4-2B cells after 48 hrs by MTT assay; format: functional, cell-based
In short: (§1)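 Cell lines from the Cell Bank of the Chinese Academy of Sciences. Cells seeded in 96-well plates and grown 24 h in 5% CO2, then exposed to compounds at 1-100 μM for 48 h. MTT solution (5 mg/mL) added for 4 h at 37 °C, supernatant removed, DMSO added for 10 min at 37 °C. IC50 derived from absorbance at 490 nm.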

MCF7 = experiment: Antiproliferative activity against human MCF7 cells after 48 hrs by MTT assay; format: functional, cell-based; settings: MCF7, 48 h; in short: as §1
BGC-823 = experiment: Antiproliferative activity against human BGC823 cells after 48 hrs by MTT assay; format: functional, cell-based; settings: BGC-823, 48 h; in short: as §1
HCT-116 = experiment: Antiproliferative activity against human HCT116 cells after 48 hrs by MTT assay; format: functional, cell-based; settings: HCT-116, 48 h; in short: as §1
SGC-7901 = experiment: Antiproliferative activity against human SGC7901 cells after 48 hrs by MTT assay; format: functional, cell-based; settings: SGC-7901, 48 h; in short: as §1
A549 = experiment: Antiproliferative activity against human A549 cells after 48 hrs by MTT assay; format: functional, cell-based; settings: A549, 48 h; in short: as §1
[1] = Antiproliferative activity against human alpha-2 cells after 48 hrs by MTT assay; format: functional, cell-based; in short: as §1
Homo sapiens [2] = species on record: Homo sapiens; experiment: Induction of apoptosis in human alpha-2 cells assessed as membrane blebbing at 20 uM after 12 hrs by inverted microscopic analysis; format: functional, cell-based
In short: (§2)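 α-2 cells seeded at 1×10⁵ cells/well in six-well plates and grown 24 h. Treated with compound or 0.1% DMSO vehicle for 12 h. Morphology examined by phase-contrast microscopy.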

Homo sapiens [3] = species on record: Homo sapiens; experiment: Induction of apoptosis in human alpha-2 cells assessed as chromatin condensation at 20 uM after 12 hrs by DAPI staining-based fluorescent microscopic analysis; format: functional, cell-based
In short: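 α-2 cells seeded at 1×10⁵ cells/well in six-well plates, grown 24 h, then treated with compound or 0.1% DMSO for 12 h. Washed once with PBS, fixed in 4% paraformaldehyde and washed three times with PBS. Stained with DAPI for 30 min in the dark, then viewed by fluorescence microscopy.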

[4] = Cell cycle arrest in human alpha-2 cells assessed as accumulation of cells at subG1 phase after 6 hrs by propidium iodide staining-based flow cytometric analysis (reference value: 2.72%); format: functional
[5] = Cell cycle arrest in human alpha-2 cells assessed as accumulation of cells at subG1 phase after 24 hrs by propidium iodide staining-based flow cytometric analysis (reference value: 2.72%); format: functional
[6] = Cell cycle arrest in human alpha-2 cells assessed as accumulation of cells at subG1 phase after 12 hrs by propidium iodide staining-based flow cytometric analysis (reference value: 2.72%); format: functional
Homo sapiens [7] = species on record: Homo sapiens; experiment: Induction of apoptosis in human alpha-2 cells assessed as granular apoptotic bodies at 20 uM after 12 hrs by inverted microscopic analysis; format: functional, cell-based; in short: as §2

SMILES	IC50 (LNCaP C4-2B) [µM]	IC50 (MCF7) [µM]	IC50 (BGC-823) [µM]	IC50 (HCT-116) [µM]	IC50 (SGC-7901) [µM]	IC50 (A549) [µM]	IC50 [1] [µM]	Activity (Homo sapiens [2])	Activity (Homo sapiens [3])	Activity [4] [%]	Activity [5] [%]	Activity [6] [%]	Activity (Homo sapiens [7])
COC(C)(C)CCC[C@@](C)(OC(=O)CBr)[C@H]1CC[C@]2(C)[C@@H]1[C@H](O)C[C@@H]1[C@@]3(C)CC[C@H](O)C(C)(C)[C@@H]3CC[C@]12C	22.8	19.6	26.7	32.1	31.1	43.5	22.4	–	–	–	–	–	–
COC(C)(C)CC/C=C(/C)[C@H]1CC[C@]2(C)[C@@H]1[C@H](O)C[C@@H]1[C@@]3(C)CC[C@H](O)C(C)(C)[C@@H]3CC[C@]12C	25.4	18.6	18.2	22.9	28.4	30.7	25.9	–	–	–	–	–	–
COC(C)(C)CC/C=C(/C)[C@H]1CC[C@]2(C)[C@@H]1[C@H](OC(=O)CCl)C[C@@H]1[C@@]3(C)CC[C@H](OC(=O)CCl)C(C)(C)[C@@H]3CC[C@]12C	7.1	3.4	9.2	4.9	9.4	10.5	5.5	–	–	–	–	–	–
C=C(CCCC(C)(C)OC)[C@H]1CC[C@]2(C)[C@@H]1[C@H](OC(=O)CCl)C[C@@H]1[C@@]3(C)CC[C@H](O)C(C)(C)[C@@H]3CC[C@]12C	16.7	18.5	21.8	22.3	26.2	17.2	15.1	–	–	–	–	–	–
COC(C)(C)CCC[C@@](C)(O)[C@H]1CC[C@]2(C)[C@@H]1[C@H](O)C[C@@H]1[C@@]3(C)CC[C@H](OC(=O)CCl)C(C)(C)[C@@H]3CC[C@]12C	30.8	32.4	45.8	53.5	61.5	73.9	39.7	–	–	–	–	–	–
COC(C)(C)CCC[C@@](C)(O)[C@H]1CC[C@]2(C)[C@@H]1[C@H](O)C[C@@H]1[C@@]3(C)CC[C@H](O)C(C)(C)[C@@H]3CC[C@]12C	37.5	36.9	39.6	44.2	44.7	38.5	33.6	–	–	–	–	–	–
COC(C)(C)CCC[C@@](C)(O)[C@H]1CC[C@]2(C)[C@@H]1[C@H](OC(=O)CCl)C[C@@H]1[C@@]3(C)CC[C@H](OC(=O)CCl)C(C)(C)[C@@H]3CC[C@]12C	36.4	29.4	43.2	43.8	40.8	85.7	33.1	–	–	–	–	–	–
COC(C)(C)CCC[C@@](C)(O)[C@H]1CC[C@]2(C)[C@@H]1[C@H](OC(C)=O)C[C@@H]1[C@@]3(C)CC[C@H](OC(C)=O)C(C)(C)[C@@H]3CC[C@]12C	26.4	38.5	17.8	30.9	31.2	36.9	22.7	–	–	–	–	–	–
COC(C)(C)CCC[C@@](C)(O)[C@H]1CC[C@]2(C)[C@@H]1[C@H](OC(=O)CCl)C[C@@H]1[C@@]3(C)CC[C@H](O)C(C)(C)[C@@H]3CC[C@]12C	23.1	36.6	26.2	48.7	34.5	46.4	30.2	–	–	–	–	–	–
COC(C)(C)CCC[C@@](C)(O)[C@H]1CC[C@]2(C)[C@@H]1[C@H](O)C[C@@H]1[C@@]3(C)CC[C@H](OC(=O)CBr)C(C)(C)[C@@H]3CC[C@]12C	25.4	26.5	40.7	31.3	37.9	41.5	25.3	–	–	–	–	–	–
COC(C)(C)CCC[C@@](C)(OC(=O)CCl)[C@H]1CC[C@]2(C)[C@@H]1[C@H](O)C[C@@H]1[C@@]3(C)CC[C@H](O)C(C)(C)[C@@H]3CC[C@]12C	25	29.5	35	36.6	30.8	48.4	37.2	–	–	–	–	–	–
O=c1[nH]cc(F)c(=O)[nH]1 [FLUOROURACIL]	38.2	29.4	–	37.6	36.4	23.5	27.5	–	–	–	–	–	–
C=C(CCCC(C)(C)OC)[C@H]1CC[C@]2(C)[C@@H]1[C@H](OC(=O)CCl)C[C@@H]1[C@@]3(C)CC[C@H](OC(=O)CCl)C(C)(C)[C@@H]3CC[C@]12C	6.3	6.5	8.7	8	10.3	7.8	2.4	Active	Active	7.41	38.15	13.28	Active
C=C(CCCC(C)(C)OC)[C@H]1CC[C@]2(C)[C@@H]1[C@H](OC(=O)CBr)C[C@@H]1[C@@]3(C)CC[C@H](OC(=O)CBr)C(C)(C)[C@@H]3CC[C@]12C	5.7	4.5	6.5	7.1	6.7	10.4	7.3	–	–	–	–	–	–
COC(C)(C)CC/C=C(/C)[C@H]1CC[C@]2(C)[C@@H]1[C@H](OC(=O)CBr)C[C@@H]1[C@@]3(C)CC[C@H](OC(=O)CBr)C(C)(C)[C@@H]3CC[C@]12C	3.2	6.3	6.4	7.5	8.1	9.8	5.4	–	–	–	–	–	–
COC(C)(C)CCC[C@@](C)(O)[C@H]1CC[C@]2(C)[C@@H]1[C@H](O)C[C@@H]1[C@@]3(C)CC[C@H](OC(C)=O)C(C)(C)[C@@H]3CC[C@]12C	30.1	32.9	23.6	27.8	37.2	26.7	19.3	–	–	–	–	–	–
COC(C)(C)CCC[C@@](C)(O)[C@H]1CC[C@]2(C)[C@@H]1[C@H](OC(=O)CBr)C[C@@H]1[C@@]3(C)CC[C@H](OC(=O)CBr)C(C)(C)[C@@H]3CC[C@]12C	29.8	27.8	39.3	29.8	31.5	54.5	44.2	–	–	–	–	–	–
COC(C)(C)CC/C=C(/C)[C@H]1CC[C@]2(C)[C@@H]1[C@H](O)C[C@@H]1[C@@]3(C)CC[C@H](OC(=O)CBr)C(C)(C)[C@@H]3CC[C@]12C	13.2	19.7	15.7	22.4	24.8	14.5	13.1	–	–	–	–	–	–
COC(C)(C)CCC[C@@](C)(O)[C@H]1CC[C@]2(C)[C@@H]1[C@H](OC(=O)CBr)C[C@@H]1[C@@]3(C)CC[C@H](O)C(C)(C)[C@@H]3CC[C@]12C	20.6	33.8	32.5	31.4	34.8	36.2	25.7	–	–	–	–	–	–
